Data set [1] concerns Komagataella pastoris. As to the kind of experiment: Stability in Pichia pastoris GS115 expressing rat recombinant PEPT1 at 5 uM measured for up to 30 mins by HPLC analysis. Format: ADME, organism-based. Particulars: 0.5 h. In a few lines: (§1)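 [14C]oseltamivir 5.0 µM with [14C]PEG200 5.0 µM internal standard was incubated with induced GS115 cells (vector, human, mouse or rat PEPT1) at 24°C, pH 6.5, for up to 30 min. Reactions were quenched with 20% trichloroacetic acid and centrifuged at 4°C. Supernate was analysed by HPLC with radiochemical detection; retention 14.9 min for oseltamivir, 3.6 min for PEG200. n=6.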

The subject of data set [2] is Komagataella pastoris. Nature of the data set: Stability in Pichia pastoris GS115 expressing human recombinant PEPT1 at 5 uM measured for up to 30 mins by HPLC analysis. In kind it is ADME, organism-based. The note with it: 0.5 h. In a few lines: as §1
For data set [3], the target named is T1, Solute carrier family 15 member 1 (Rattus norvegicus, UniProt P51574).
T1 sequence (P51574 whole entry): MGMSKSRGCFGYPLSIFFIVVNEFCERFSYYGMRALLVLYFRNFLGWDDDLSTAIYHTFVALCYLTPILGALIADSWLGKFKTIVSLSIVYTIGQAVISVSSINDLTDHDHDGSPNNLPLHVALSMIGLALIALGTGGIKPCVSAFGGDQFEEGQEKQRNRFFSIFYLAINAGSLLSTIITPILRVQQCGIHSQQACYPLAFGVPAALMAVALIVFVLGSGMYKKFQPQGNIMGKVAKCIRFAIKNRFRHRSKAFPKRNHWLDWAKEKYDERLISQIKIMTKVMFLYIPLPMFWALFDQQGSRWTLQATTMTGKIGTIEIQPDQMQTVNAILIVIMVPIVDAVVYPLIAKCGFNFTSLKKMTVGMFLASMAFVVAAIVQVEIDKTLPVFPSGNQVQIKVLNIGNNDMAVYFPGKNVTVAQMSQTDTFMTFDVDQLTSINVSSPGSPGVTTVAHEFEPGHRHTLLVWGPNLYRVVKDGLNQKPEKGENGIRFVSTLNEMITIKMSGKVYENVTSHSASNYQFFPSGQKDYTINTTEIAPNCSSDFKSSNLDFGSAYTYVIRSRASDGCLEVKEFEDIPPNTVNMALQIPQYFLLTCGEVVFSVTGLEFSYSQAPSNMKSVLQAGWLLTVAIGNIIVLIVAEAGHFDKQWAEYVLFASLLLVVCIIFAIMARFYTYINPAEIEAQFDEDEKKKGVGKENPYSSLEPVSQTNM
Nature of the data set: Inhibition of rat recombinant PEPT1 expressed in Pichia pastoris GS115 assessed as [3H]GlySar uptake after 30s by dual-channel liquid scintillation counting analysis.

In data set [4] the target is T2, Solute carrier family 15 member 1 (Mus musculus, UniProt Q9JIP7).
T2 sequence (Q9JIP7 whole entry): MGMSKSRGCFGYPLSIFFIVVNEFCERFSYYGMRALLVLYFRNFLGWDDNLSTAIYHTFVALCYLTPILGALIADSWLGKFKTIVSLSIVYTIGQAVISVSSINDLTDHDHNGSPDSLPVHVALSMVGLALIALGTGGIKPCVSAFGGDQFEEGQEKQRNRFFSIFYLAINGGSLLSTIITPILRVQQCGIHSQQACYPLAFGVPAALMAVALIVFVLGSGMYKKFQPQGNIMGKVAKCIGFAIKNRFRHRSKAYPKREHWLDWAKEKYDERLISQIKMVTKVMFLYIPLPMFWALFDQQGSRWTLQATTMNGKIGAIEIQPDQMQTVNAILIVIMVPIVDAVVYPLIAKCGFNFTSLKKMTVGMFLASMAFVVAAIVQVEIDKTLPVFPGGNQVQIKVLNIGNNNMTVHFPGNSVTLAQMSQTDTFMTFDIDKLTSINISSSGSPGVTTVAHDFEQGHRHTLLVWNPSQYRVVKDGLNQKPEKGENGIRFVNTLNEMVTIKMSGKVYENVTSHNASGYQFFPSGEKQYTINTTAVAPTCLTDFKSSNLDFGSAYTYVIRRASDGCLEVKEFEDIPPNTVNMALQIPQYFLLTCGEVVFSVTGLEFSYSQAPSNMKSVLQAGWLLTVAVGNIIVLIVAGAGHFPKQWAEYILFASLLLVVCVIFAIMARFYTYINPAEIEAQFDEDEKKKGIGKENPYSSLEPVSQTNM
Nature of the data set: Inhibition of mouse recombinant PEPT1 expressed in Pichia pastoris GS115 assessed as [3H]GlySar uptake after 30s by dual-channel liquid scintillation counting analysis.

Data set [5] concerns the target T2, Solute carrier family 15 member 1. As to the kind of experiment: Drug uptake in Pichia pastoris GS115 expressing mouse recombinant PEPT1 at 0 degC measured immediately after drug addition by dual-channel liquid scintillation counting analysis. Format: ADME. In a few lines:
(§2)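 Nonspecific binding of 5.0 µM [14C]oseltamivir is measured at 0°C in pH 6.5 phosphate buffer. The incubation is quenched immediately after adding the drug to the methanol-induced yeast suspension. Bound radioactivity is counted by liquid scintillation and expressed as pmol/OD600. Mean ± SE (n=6).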

The nature of data set [6]: Protein binding in human at 50 to 500 mg, po bid. Particulars: plasma.
For data set [7], the target named is T3, Solute carrier family 15 member 1 (Homo sapiens, UniProt P46059).
T3 sequence (P46059 whole entry): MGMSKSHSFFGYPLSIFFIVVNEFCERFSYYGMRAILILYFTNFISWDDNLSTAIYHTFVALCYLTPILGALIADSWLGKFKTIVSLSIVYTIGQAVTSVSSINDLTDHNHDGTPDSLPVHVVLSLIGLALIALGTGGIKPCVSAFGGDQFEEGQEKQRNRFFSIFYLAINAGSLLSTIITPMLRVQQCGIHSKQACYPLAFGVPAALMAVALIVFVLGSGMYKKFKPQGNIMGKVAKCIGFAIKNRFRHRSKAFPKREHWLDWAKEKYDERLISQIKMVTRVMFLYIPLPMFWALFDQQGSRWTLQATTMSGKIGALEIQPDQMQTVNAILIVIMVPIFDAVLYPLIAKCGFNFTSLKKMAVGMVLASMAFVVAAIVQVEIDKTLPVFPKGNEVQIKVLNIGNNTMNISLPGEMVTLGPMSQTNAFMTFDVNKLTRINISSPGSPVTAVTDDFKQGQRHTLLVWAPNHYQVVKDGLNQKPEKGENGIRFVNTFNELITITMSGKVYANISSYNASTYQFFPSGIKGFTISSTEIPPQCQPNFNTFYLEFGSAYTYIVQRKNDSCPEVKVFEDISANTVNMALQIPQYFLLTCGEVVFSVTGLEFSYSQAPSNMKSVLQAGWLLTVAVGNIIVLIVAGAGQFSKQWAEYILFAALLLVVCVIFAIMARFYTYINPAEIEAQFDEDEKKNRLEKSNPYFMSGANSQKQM
As to the kind of experiment: Inhibition of human recombinant PEPT1 expressed in Pichia pastoris GS115 assessed as [3H]GlySar uptake after 30s by dual-channel liquid scintillation counting analysis.

For data set [8], the system named is Komagataella pastoris. Nature of the data set: Stability in Pichia pastoris GS115 at 5 uM measured for up to 30 mins by HPLC analysis. Format: ADME, organism-based. The note with it: 0.5 h. In a few lines:
as §1

Data set [9] concerns Komagataella pastoris. Nature of the data set: Stability in Pichia pastoris GS115 expressing mouse recombinant PEPT1 at 5 uM measured for up to 30 mins by HPLC analysis. Format: ADME, organism-based. Particulars: 0.5 h. In a few lines: as §1
For data set [10], the target named is T3, Solute carrier family 15 member 1. As to the kind of experiment: Drug uptake in Pichia pastoris GS115 expressing human recombinant PEPT1 at 0 degC measured immediately after drug addition by dual-channel liquid scintillation counting analysis. Format: ADME. In short, it runs like this:
as §2

For data set [11], the target named is T1, Solute carrier family 15 member 1. As to the kind of experiment: Drug uptake in Pichia pastoris GS115 expressing rat recombinant PEPT1 at 0 degC measured immediately after drug addition by dual-channel liquid scintillation counting analysis. Format: ADME. In short, it runs like this:
as §2

The results in this text go back to ChEMBL document CHEMBL3526053, “Species-dependent uptake of glycylsarcosine but not oseltamivir in Pichia pastoris expressing the rat, mouse, and human intestinal peptide transporter PEPT1” (Drug Metab Dispos, 2012).

Consider `CCOC(=O)C1=C[C@@H](OC(CC)CC)[C@H](NC(C)=O)[C@@H](N)C1.O=P(O)(O)O` [OSELTAMIVIR PHOSPHATE], for which the Stability entry in data set [1], in data set [2], in data set [8] and in [9] was “Stable” in each case. Further, the IC50 – broadly, the point on the concentration scale where inhibition reaches its midpoint – in data set [3] stood at 18.3 mM; in data set [4] it was 10.7 mM; in data set [7], 27.4 mM. The Drug uptake in data set [5], in data set [10] and in [11] was 0.2 pmol/OD throughout. For the same molecule, the fraction unbound (as a rule, the share of the substance not bound to proteins or other matrix) in [6] is 0.58.
